Bioassay records (PubChem)
This is a sample that favours compounds with a hit; in the whole collection about 3.8% have one here.
NPY Y1 blocker: NPY-Y1 (human) receptor antagonism | P25929 | HEK293-CNG Y1 cells, membrane potential fluorescence; NPY at EC95, then isoproterenol | inhibition, % at 3.6 µM | hit rate 1% among 200,000 | AID 1040;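 active means inhibition above the campaign mean inhibition of all tested compounds plus 3 SD, cut at about 20% in these data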
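Benchmarks – high control isoproterenol alone, low control NPY with isoproterenol · Material – HEK293 Y1/CNG channel cell line · Times – dye 3 h, compound 60 min room temperature, stimulation 45 min · Probe or stimulus – NPY (25 nM), isoproterenol (1 µM), Ro 20-1724 (25 µM) · Evaluation – % inhibition of NPY effect · Signal – fluorescence, membrane potential probe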
NPY-Y1 PAM-ag: human NPY-Y1 potentiation or agonism, primary screen | NPY-Y1 expressing cells, potentiator/agonist activation | activation, % at 3.6 µM | hit rate 0.37% among 220,000 | AID 1304; in the data active means activation above about 33%, passing the limit was not always enough;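 further: cells stimulated with NPY at EC10 then isoproterenol at EC100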
RAM network inh: yeast RAM network inhibition. S. cerevisiae dse1pr::URA3 reporter, 5-FOA growth OD615, 2 d; analog-sensitive cbk1-as2 kinase mutant strain. inhibition, % at 50 µM. hit rate 1.8% among 190,000. AID 868;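 active means inhibition above a set limit, 3 SD over mean compound inhibition, cut at about 8.4% in these data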;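 further: inhibition rescues growth on 5-FOA so higher OD means more RAM inhibition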
NPY Y2 blocker: blocks the human neuropeptide Y Y2 receptor | P49146 | NPY-Y2 expressing cells, antagonist mode | inhibition, % at 2.7 µM | hit rate 0.99% among 140,000; in the data active means inhibition above about 17%
Target sequence (P49146 whole entry, looked up): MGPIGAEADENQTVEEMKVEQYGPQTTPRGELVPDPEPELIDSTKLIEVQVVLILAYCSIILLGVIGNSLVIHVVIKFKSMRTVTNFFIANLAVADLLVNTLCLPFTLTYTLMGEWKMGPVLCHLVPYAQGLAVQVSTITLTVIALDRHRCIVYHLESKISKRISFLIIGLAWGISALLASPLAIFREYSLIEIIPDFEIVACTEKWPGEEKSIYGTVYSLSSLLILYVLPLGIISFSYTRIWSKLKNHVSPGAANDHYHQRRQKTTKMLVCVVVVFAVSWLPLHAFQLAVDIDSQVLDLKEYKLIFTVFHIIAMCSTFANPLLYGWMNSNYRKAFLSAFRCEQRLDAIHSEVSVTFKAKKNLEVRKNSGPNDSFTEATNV
NPY-Y2 PAM-ag: potentiators or agonists of human neuropeptide Y receptor Y2; hit rate 0.45% among 220,000; cells expressing NPY-Y2, potentiator/agonist read-out; activation, % at 3.6 µM; P49146; AID 1359; in the data active means activation above about 27%;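 further: cells stimulated with NPY near EC25 plus isoproterenol at EC100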
Insulin prom inh: TRM-6 insulin promoter activity inhibition; TRM-6 cells, insulin promoter-eGFP reporter, imaging; reporter expression induced with tamoxifen; hit rate 0.9% among 130,000; inhibition, % at 2 µM; AID 1273;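 active means inhibition above the mean plus 3 SD, with well images judged a real hit on visual review, cut at about 60% in these data, passing the limit was not always enough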
RAM 5-FOA: restores 5-FOA growth of efflux-deficient yeast; shares compounds with RAM network inh; S. cerevisiae efflux-deficient reporter strain, 5-FOA growth OD615, 2 days; max inhibition, %; 1,200 tested, under 10 active; call rule not given here
A number is an active result; 0 = inactive; - = no result given.

SMILES	NPY Y1 blocker	NPY-Y1 PAM-ag	RAM network inh	NPY Y2 blocker	NPY-Y2 PAM-ag	Insulin prom inh	RAM 5-FOA
O=C(c1nc2ccc(Cl)cn2c1CNCC[C@@H]1C[C@@H]2C=C[C@H]1C2)N1CCCCCCC1	0	0	0	-	0	-	-
Cc1ccc(S(=O)(=O)NCCC(c2ccccc2)c2ccco2)cc1 (stereo not given)	0	0	14	0	0	0	0
CCCCN(CCCC)C1=Nc2ccccc2N/C1=C(/C#N)C(=O)OCC	0	0	16	0	0	0	0
COc1ccc(F)cc1C(=O)C1CCCN(Cc2cccn2-c2cccnc2)C1 (stereo not given)	0	0	0	-	0	-	-
C=CCSc1nc(-c2ccc(OC)cc2)c(C#N)c(=O)n1CC=C	0	0	12	-	0	-	0
CCn1c(COc2ccccc2C)nnc1SCc1nc2ccccc2c(=O)[nH]1	0	0	0	-	0	0	-
Cc1ccc(Cl)cc1N1CCN(S(=O)(=O)c2ccc3[nH]c(=O)c(=O)[nH]c3c2)CC1	0	0	12	-	0	0	0
O=C(NC(=O)c1c(Cl)cccc1Cl)Nc1ccc(Oc2cccnc2)nc1	-	0	-	-	0	-	-
Cc1ccc(-n2c(O)c(/C=N/c3ncn[nH]3)c3ccccc3c2=O)cc1	0	0	12	-	0	-	0
CN1CCN(/N=C/c2c3ccccc3c(Cl)c3ccccc23)CC1	0	0	0	-	0	0	-
Cc1ccc(OCCn2cc(/C=C(\C#N)C(=O)NCC3CCCO3)c3ccccc32)cc1C (stereo not given)	0	0	12	0	0	-	0
Brc1ccc(CSc2nnc(Cc3c[nH]c4ccccc34)o2)cc1	0	0	13	0	0	0	0
Cc1ccc(OCC(O)Cn2c3ccccc3c3ccccc32)cc1 (stereo not given)	0	0	12	0	0	0	0
CC(C)CNS(=O)(=O)c1ccc(CCC(=O)Nc2cc(Cl)ccc2Oc2ccccc2)cc1	0	0	13	0	0	0	0
CCOC(=O)C1CCCN(Cc2nc(Cc3ccccc3Cl)no2)C1 (stereo not given)	0	0	0	-	0	-	-
CC(C(=O)NC(C)(C)C)N1C(=O)c2cccc3cccc(c23)C1=O (stereo not given)	0	0	0	-	0	0	-
COc1ccc(C(=O)Nc2cccc(C)c2)cc1S(=O)(=O)N1CCOCC1	0	0	0	0	0	0	-
COc1ccc2c(CC(=O)Nc3nccs3)coc2c1	0	0	0	-	0	0	-
Cc1cnn(-c2nc(-c3ccccc3)cc(-c3ccccc3)n2)c1	0	0	14	-	0	-	0
C=CCSC1=N/C(=C/c2ccsc2)C(=O)N1c1ccccc1	0	0	14	0	0	0	0
O=C(Nc1ccccc1-c1nnc(SCc2ccccc2)o1)c1ccccc1	0	0	19	0	0	0	0
O=C(CSc1nnc(-c2cccc(S(=O)(=O)N3CCCCC3)c2)o1)NCCC1=CCCCC1	0	0	12	0	0	0	0
CCOC(=O)Cc1csc(NC(=O)c2c(O)c3ccccc3n(CC(C)C)c2=O)n1	0	0	13	0	0	-	0
COC(=O)c1cnc2ccccc2n1	0	0	0	0	0	0	-
CCOC(=O)Cc1nnc(NC(=O)C(CC)Sc2nnc3c4ccccc4n(C)c3n2)s1 (stereo not given)	0	0	0	0	0	0	-
SMILES	NPY Y1 blocker	NPY-Y1 PAM-ag	RAM network inh	NPY Y2 blocker	NPY-Y2 PAM-ag	Insulin prom inh	RAM 5-FOA
O=C1CCCN1CCCNCC(=O)N1c2ccccc2Sc2ccccc21	0	0	0	0	0	0	-
Cc1ccc(CS/C(Nc2ccccc2C)=C(\C#N)C(=O)NCc2ccco2)c(C)c1	0	0	13	0	0	0	0
O=C1c2ccccc2C(=O)N1CCCCN(C(=O)c1ccc(Cl)s1)c1ccc(Cl)cc1	0	0	12	0	0	0	0
Cc1ccc(C(C)C)c(OCC(=O)OCc2c(C)noc2C)c1	0	0	23	0	0	-	0
CC(C)COc1nc2c(c(=O)n(C)c(=O)n2C)n1C	-	0	-	-	0	-	-
COc1ccccc1CNC(=O)C(=O)Nc1nccs1	0	0	0	-	0	0	-
